Source: PubChem
TDP2 absorb: TDP2 (human) inhibition, absorbance primary screen; O95551; recombinant TDP2, T5PNP hydrolysis, p-nitrophenol absorbance 415 nm; inhibition, % at 12.8 µM; hit rate 0.34% among 370,000;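 active = inhibition above the mean of all tested compounds plus 3 SD, set per campaign, cut at about 25% in these data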;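 note: 0% = DMSO with enzyme and 100% = buffer with substrate but no TDP2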
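test system = human TDP2 enzyme | input = TDP2 enzyme at 120 nM final | medium = 50 mM Tris-HCl pH 7.5 with Mg2+, KCl, DTT, BSA | also added = T5PNP substrate, 5 mM | times = 2 h at 37 °C | technique = epi absorbance | benchmarks = high control without enzyme, low control DMSO plus TDP2 | replication = each compound tested once, singlicate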
PRMT1 FP inh: blocks human protein arginine methyltransferase 1. hit rate 1.3% among 370,000. Q99873. AID 652257. recombinant PRMT1, activity-based probe fluorescence polarization. inhibition, % at 2.79 µM;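 active = inhibition above about 21% made by adding two undisclosed values, limit read from the data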
Fh CTSL1 inh: blocks F. hepatica cathepsin L1 in PFM18AAP counter-screen; recombinant F. hepatica cathepsin L1, Z-Leu-Arg-MCA fluorescence; inhibition, % at 5.96 µM; hit rate 0.49% among 300,000;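 active = inhibition above the mean of all tested compounds plus 3 SD, set per screening campaign, cut at about 17% in these data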;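 note: 0% = plate median of test compound wells and 100% = 1 µM Z-Phe-Ala-diazomethylketone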
PAD4 FP inh: inhibitors of human PAD4. recombinant PAD4, RCA probe fluorescence polarization. inhibition, % at 6.36 µM. hit rate 0.41% among 330,000;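 active = percent inhibition above a cutoff equal to the mean of all tested compounds plus 3 SD, cut at about 15% in these data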;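 note: 0% = PAD4 with RCA probe and DMSO and 100% = probe without PAD4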
Target sequence (Q9UM07 whole entry, looked up): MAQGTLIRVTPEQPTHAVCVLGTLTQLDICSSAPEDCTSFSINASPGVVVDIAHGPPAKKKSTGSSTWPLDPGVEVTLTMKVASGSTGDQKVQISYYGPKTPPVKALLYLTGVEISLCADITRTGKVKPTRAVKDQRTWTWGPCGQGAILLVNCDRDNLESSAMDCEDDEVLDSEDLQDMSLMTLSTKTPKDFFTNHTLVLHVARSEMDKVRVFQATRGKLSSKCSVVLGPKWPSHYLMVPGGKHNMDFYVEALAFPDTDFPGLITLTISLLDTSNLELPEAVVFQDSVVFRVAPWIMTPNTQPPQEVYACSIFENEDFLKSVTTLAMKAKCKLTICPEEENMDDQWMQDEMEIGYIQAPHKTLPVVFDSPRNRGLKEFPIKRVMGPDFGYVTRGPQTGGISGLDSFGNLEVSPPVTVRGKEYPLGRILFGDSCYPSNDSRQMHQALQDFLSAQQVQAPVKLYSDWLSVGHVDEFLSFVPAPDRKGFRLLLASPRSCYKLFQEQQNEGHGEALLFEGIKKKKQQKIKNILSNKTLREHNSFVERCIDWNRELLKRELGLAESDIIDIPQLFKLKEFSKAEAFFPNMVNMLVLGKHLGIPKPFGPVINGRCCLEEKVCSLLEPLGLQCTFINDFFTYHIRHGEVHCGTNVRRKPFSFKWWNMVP
GSTO1 counter: counter-screen for RBBP9 inhibitors: inhibitors of human GSTO1; P78417; recombinant GSTO1, activity-based probe fluorescence polarization; inhibition, % at 5.96 µM; hit rate 1.1% among 300,000; AID 1974;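 active = inhibition above the campaign mean inhibition plus 3 SD, cut at about 35% in these data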;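 note: 0% = GSTO1-1 with DMSO and 100% = wells lacking GSTO1-1 enzyme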
* hit, by the source's call; . = no result shown. Only some compounds are listed: those with a hit (about 2.5% of all), similar ones and a draw of the others.

SMILES	TDP2 absorb	PRMT1 FP inh	Fh CTSL1 inh	PAD4 FP inh	GSTO1 counter
COC(=O)[C@]12C[C@H](CC(=O)NCC3CCCCC3)C(=O)N(Cc3ccc(Cl)cc3Cl)C1=C[C@H](C(C)C)O[C@@H]2C1CC1	-6.1	2.1	.	.	.
COc1ccc(-n2cc(COC(=O)NCCc3c[nH]c4ccccc34)nn2)cc1	0.6	-5.0	.	.	.
O=C1CC(c2ccc(Cl)cc2)c2c(O)cc(O)cc2O1 (stereo unspecified)	-0.2	-0.4	0.0	-0.1	37.4*
COc1ccc(C(CC(=O)c2ccc(C)cc2)Sc2ccccc2N)cc1 (stereo unspecified)	2.8	24.4*	.	.	.
N#C/C(=C\c1ccc(O)c(Br)c1)C(=O)NCc1ccccc1	-7.3	1.1	22.5*	-1.2	-2.8
Cc1cccc(NC(=O)CSc2nnc(SCc3ccc(Cl)cc3)s2)c1	-4.8	0.9	.	.	.
O=C(CC12CC3CC(CC(C3)C1)C2)NCc1ccncc1	-3.2	0.2	17.3*	-2.6	3.1
CCCCn1c(N)c(N(CCOC)C(=O)c2cc(-c3ccco3)nc3ccccc23)c(=O)[nH]c1=O	3.7	13.6	3.0	-1.8	15.8
COc1ccc(NC(=O)C2C3C=CC4(O3)C2C(=O)N(CCN2CCCCC2)C4C(=O)NC2CCCC(C)C2C)cc1 (stereo unspecified)	-3.5	1.4	20.3*	-4.1	-4.9
CC1(OC(=O)C2CCCC2)C(=O)C=C2C=C3CCCN3C=C2C1=O (stereo unspecified)	.	.	-0.8	-2.4	20.9
CC(=O)c1ccc(NC(=O)CN2CCN(CC(=O)Nc3ccc(C(C)=O)cc3)CC2)cc1	8.6	-1.2	.	.	.
CCCn1c2ccccc2c2nnc(SCCN3CCOCC3)nc21	-12.5	23.9*	3.5	3.5	-3.3
O=C(c1ccncc1)N1CCC(Oc2cccnc2)CC1	-11.3	-5.2	.	.	.
O=C(CSc1nc2ccccc2c(=O)n1-c1ccccc1)N1CCCc2ccccc21	-14.3	-0.2	36.0*	1.3	2.1
CCc1c(O)nc(SCC(=O)Nc2nc3ccccc3s2)n(-c2ccc(C)cc2)c1=O	-13.0	-4.9	-3.0	4.5	7.6
O=C(CCl)NC(=O)NC12CC3CC(CC(C3)C1)C2	2.0	-1.1	2.0	0.9	89.2*
COc1ccc(OC)c(NC(=O)COC(=O)/C=C/c2ccco2)c1	-20.7	23.1*	.	0.5	.
Cc1csc(NC(=O)c2cc(-c3ccco3)nc3ccccc23)n1	-13.8	23.5*	-0.5	-4.5	10.0
CCCCCCn1c(Br)nc2c1c(=O)n(C)c(=O)n2C	-1.0	-1.0	35.2*	1.2	12.7
Nc1ccc(C(=O)Nc2ccc3c(O)cc(S(=O)(=O)O)cc3c2)cc1	-0.8	7.3	.	.	.
CNc1nc(N)c([N+](=O)[O-])c(Nc2cccc(OC)c2)n1	-1.9	-2.1	.	.	.
CN(C)c1ccc(N=C/C=C2\N(C)c3ccccc3C2(C)C)cc1	3.3	23.5*	1.2	12.8	19.7
Cc1cc(C)cc(C(=O)OCCN(C)C2CN(Cc3cn(Cc4cccc(F)c4)nn3)S(=O)(=O)C2)c1 (stereo unspecified)	3.2	1.6	.	.	.
COc1ccc(/C=N\NC(=O)/C(=C\Nc2nccc(C)n2)NC(=O)c2ccccc2)cc1	-6.5	0.5	20.1*	-2.5	-1.0
CCn1c(COc2ccccc2)nnc1SCC(=O)Nc1ccc(Oc2ccccc2)cc1	0.6	0.2	.	.	.
SMILES	TDP2 absorb	PRMT1 FP inh	Fh CTSL1 inh	PAD4 FP inh	GSTO1 counter
CN(C)c1ccc(NC(=O)C2C3C=CC(C3)C2C(=O)O)cc1 (stereo unspecified)	45.4*	17.5	.	.	.
C[C@]12CC[C@@H]3c4cc(O)c(O)cc4CC[C@H]3[C@@H]1CC[C@@H]2O	-1.1	33.2*	3.6	-0.8	42.4*
O=C(Nc1ccccc1Cl)OC1CC2CC1[C@H]1CCCCN1[C@H]2Cc1ccccc1 (stereo partly specified)	-0.5	0.0	.	.	.
Cc1cccc(OCC(C)CN2CCC(C(O)(c3ccccc3)c3ccccc3)CC2)c1 (stereo unspecified)	-7.6	-2.1	.	.	.
O=C(c1ccco1)c1coc2c1cc(O)c1ccccc12	5.1	11.6	-0.7	-4.8	43.2*
COc1cc(CC(=O)OCC(=O)NC2CCCC2)cc(OC)c1OC	8.3	-1.6	.	1.1	.
CCCCn1c(N)c(N(CCC(C)C)C(=O)c2cc(-c3ccco3)nc3ccccc23)c(=O)[nH]c1=O	7.3	21.9*	0.0	-4.6	3.6
CCOC(=O)c1nn(-c2ccc(C)cc2)c(=O)c2c(N)scc12	6.4	19.4	16.8*	-10.0	27.5
O=C1C(Cl)=C(N2CCOCC2)C(=O)N1c1cccc(Cl)c1	-6.1	22.1*	57.3*	-0.9	13.4
COc1ccccc1NCc1nc2ccccc2n1C	5.8	0.6	.	.	.
Cc1cccc(-c2nnc3n2N=C(c2ccccc2)CS3)c1	3.4	1.6	1.7	-0.7	1.8
Cc1ccc(C(=O)OCC(=O)Nc2ccc(C(N)=O)cc2)s1	11.0	0.3	.	-0.4	.
CC(=O)c1cc(-c2ccccc2)c(=O)n2c1CCC2	-1.6	0.1	.	.	.
CCCCCNC(=O)[C@@H]1CSC2c3ccccc3C(=O)N21 (stereo partly specified)	-21.9	3.8	6.1	-5.7	-3.0
CCOC(=O)c1c(C)[nH]c(C)c1C(=O)COC(=O)c1c(OC)cccc1OC	-7.5	-0.8	-7.2	-1.8	2.7
O=c1c2ccccc2sc2nc(C3CCCCC3)n(Cc3ccco3)c(=O)c12	-3.4	17.9	.	.	.
CCCCCOCC1CC(C/C(C)=N/NC(N)=S)C(=O)O1 (stereo unspecified)	4.1	-1.2	17.6*	2.6	1.1
C=C1C(=O)C23CCC4C(C)(C(=O)OC)CCCC4(C)C2CCC1(O)C3 (stereo unspecified)	0.9	28.9*	.	.	.
Cc1ccc(-c2nc3c(c(=O)c4ccccc4n3C)c(=O)n2Cc2ccco2)cc1	-7.1	22.5*	-6.1	-4.2	-0.5
Nc1c(/C=C2/C=CC(=O)C(O)=C2)c(=O)nc2sc(CC(=O)N3CCCC3)nn12	0.4	4.6	3.2	3.2	26.7
CCc1c(O)nc(SCC(=O)Nc2ccccc2)n(-c2ccccc2)c1=O	-3.6	17.5	-4.8	5.6	2.8
NC(=O)C1CCN(c2ncc(Br)s2)CC1	-1.5	21.6*	.	.	.
CCOC(=O)C1=C(c2ccccc2)N=c2s/c(=C\c3cc(OC)c(OC)c(OC)c3)c(=O)n2C1c1cccs1 (stereo unspecified)	-1.5	-3.5	1.7	0.9	-2.2
COc1ccccc1NC(=O)CC(c1ccc(F)cc1)c1ccco1 (stereo unspecified)	-7.8	-1.6	21.4*	-2.4	0.8
O=C(Cn1cnc2ccccc2c1=O)N1CCN(Cc2ccc(F)cc2)CC1	-2.0	-4.2	.	.	.
CCN(CC)C(=O)CC(c1ccccc1)c1ccco1 (stereo unspecified)	-0.2	1.7	35.5*	-0.1	-1.2
O=C(N[C@H]1C[C@@H]2O[C@H](CO)CC[C@@H]2O[C@@H]1CCc1ccc(-c2cccnc2)cc1)c1cccc(F)c1	5.8	1.3	.	.	.
